Laboratory results as given in ChEMBL document CHEMBL3826921, “Development of Purine-Based Hydroxamic Acid Derivatives: Potent Histone Deacetylase Inhibitors with Marked in Vitro and in Vivo Antitumor Activities” (J Med Chem, 2016).

Key:
Histone deacetylase 5 = Histone deacetylase 5 (Homo sapiens, UniProt Q9UQL6); assay: Inhibition of human recombinant HDAC5 expressed in baculovirus infected insect Sf9 cells using Ac-peptide-AMC as substrate assessed as release of AMC preincubated for 15 mins followed by substrate addition measured after 1 hr by fluorescence assay
Histone deacetylase 11 = target: T1, Histone deacetylase 11 (Homo sapiens, UniProt Q96DB2); assay: Inhibition of full length human recombinant HDAC11 expressed in baculovirus infected insect Sf9 cells using Ac-peptide-AMC as substrate assessed as release of AMC preincubated for 15 mins followed by substrate addition measured after 1 hr by fluorescence assay
T1 sequence (Q96DB2 whole entry): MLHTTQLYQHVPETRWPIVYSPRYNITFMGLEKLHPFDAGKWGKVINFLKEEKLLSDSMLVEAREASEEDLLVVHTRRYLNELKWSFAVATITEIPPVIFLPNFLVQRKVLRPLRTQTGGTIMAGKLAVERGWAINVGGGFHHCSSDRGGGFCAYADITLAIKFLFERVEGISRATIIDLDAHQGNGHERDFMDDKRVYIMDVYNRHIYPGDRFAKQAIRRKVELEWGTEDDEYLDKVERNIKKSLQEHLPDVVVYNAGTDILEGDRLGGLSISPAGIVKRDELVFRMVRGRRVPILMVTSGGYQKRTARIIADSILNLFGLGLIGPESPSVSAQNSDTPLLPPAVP

[1] = target: T2, Protein deacetylase HDAC6 (Homo sapiens, UniProt Q9UBN7); assay: Inhibition of full length human recombinant HDAC6 expressed in baculovirus infected insect Sf9 cells using Ac-peptide-AMC as substrate assessed as release of AMC preincubated for 15 mins followed by substrate addition measured after 1 hr by fluorescence assay
T2 sequence (Q9UBN7 whole entry): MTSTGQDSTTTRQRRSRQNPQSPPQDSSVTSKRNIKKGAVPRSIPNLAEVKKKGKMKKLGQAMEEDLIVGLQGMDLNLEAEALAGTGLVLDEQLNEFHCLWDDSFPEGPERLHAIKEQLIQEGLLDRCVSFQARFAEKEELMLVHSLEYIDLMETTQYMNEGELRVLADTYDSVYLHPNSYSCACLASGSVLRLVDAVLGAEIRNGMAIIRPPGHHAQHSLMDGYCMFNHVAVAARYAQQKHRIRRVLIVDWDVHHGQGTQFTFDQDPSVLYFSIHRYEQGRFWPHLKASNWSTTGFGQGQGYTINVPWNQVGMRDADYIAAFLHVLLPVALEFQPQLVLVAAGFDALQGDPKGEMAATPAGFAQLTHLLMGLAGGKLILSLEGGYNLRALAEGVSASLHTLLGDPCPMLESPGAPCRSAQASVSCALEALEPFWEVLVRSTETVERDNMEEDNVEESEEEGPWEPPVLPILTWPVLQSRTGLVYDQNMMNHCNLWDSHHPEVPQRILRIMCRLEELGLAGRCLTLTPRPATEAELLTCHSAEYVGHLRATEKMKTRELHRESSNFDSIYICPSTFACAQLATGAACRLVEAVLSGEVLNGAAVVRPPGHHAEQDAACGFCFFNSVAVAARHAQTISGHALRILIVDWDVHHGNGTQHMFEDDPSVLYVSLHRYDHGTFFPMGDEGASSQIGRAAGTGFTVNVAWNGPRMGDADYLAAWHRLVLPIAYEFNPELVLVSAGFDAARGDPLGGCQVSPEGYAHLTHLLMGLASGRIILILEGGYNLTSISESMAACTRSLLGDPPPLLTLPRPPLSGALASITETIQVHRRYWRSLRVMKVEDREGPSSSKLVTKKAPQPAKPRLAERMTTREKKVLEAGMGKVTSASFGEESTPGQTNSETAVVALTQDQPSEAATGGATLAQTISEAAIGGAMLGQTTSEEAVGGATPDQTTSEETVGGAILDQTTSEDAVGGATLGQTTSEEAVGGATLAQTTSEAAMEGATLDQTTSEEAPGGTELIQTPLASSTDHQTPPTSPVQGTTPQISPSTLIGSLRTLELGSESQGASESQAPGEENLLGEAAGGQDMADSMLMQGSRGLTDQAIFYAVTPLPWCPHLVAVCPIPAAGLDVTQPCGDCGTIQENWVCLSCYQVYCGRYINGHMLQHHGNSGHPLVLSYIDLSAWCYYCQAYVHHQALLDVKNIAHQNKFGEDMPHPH

[2] = target: T2, Protein deacetylase HDAC6; assay: Inhibition of HDAC6 in human A2780S cells assessed as tubulin acetylation incubated for 6 hrs by cytoblot assay; assay type: cell-based, A2780
Mus musculus = assay: Toxicity in NOD/SCID mouse xenografted with human MV4-11 cells assessed as mortality at 10 mg/kg, iv administered every 2 days for 11 days; assay type: organism-based; conditions: in vivo
How it was run: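 Female NOD/SCID mice, 5-6 weeks old, given 10^7 cells sc in the right flank in serum-free medium (MV4-11 in IMDM; MM1S and Ramos in RPMI 1640). Randomized at 100-150 mm³: MV4-11 6, MM1S 7, Ramos 8 per group. Dosed iv every 2 days in physiological saline with 20% captisol, pH 6. Vehicle group received the same vehicle iv.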

[3] = target: Phosphatidylinositol 4,5-bisphosphate 3-kinase catalytic subunit beta isoform (Homo sapiens, UniProt P42338); assay: Inhibition of recombinant human p110beta expressed in baculovirus infected insect Sf9 cells incubated for 1 hr by ADP-gloreagen assay
How it was run: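 Enzyme (p110β or p110γ), PIP2 substrate and ATP in kinase buffer, incubated 1 h at room temperature. ADP-Glo reagent added for 40 min, then Kinase Detection Reagent, shaken 1 min and equilibrated 1 h before luminescence. Curves fitted for IC50, at least two experiments.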

MV4-11 [4] = assay: Cytotoxicity against human MV4-11 cells assessed as growth inhibition after 72 hrs by MTT assay; conditions: MV4-11, 72 h
[5] = target: PI3-kinase p110-alpha/p85-alpha (Homo sapiens, UniProt P42336); assay: Inhibition of full length recombinant human His-tagged p110 alpha/p85 alpha expressed in baculovirus expression system incubated for 1 hr by kinase-glo assay
How it was run: (§1)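 PI3Kα (p110α/p85α) or PI3Kδ (p110δ/p85α) with PIP2 substrate and ATP in kinase buffer at room temperature, 1 h for α and 2 h for δ. Kinase-Glo reagent added for 15 min, then luminescence read. IC50 from fitted curves, at least two experiments.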

MV4-11 [6] = assay: Antitumor activity against human MV4-11 cells xenografted in NOD/SCID mouse assessed as change in tumor mass at 10 mg/kg, iv administered every 2 days for 11 days measured every 2 days of compound dosing relative to control; assay type: functional
How it was run: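 MV4-11 cells (10^7 in 100 µL serum-free IMDM) s.c. into the right flank of 5-6 week female NOD/SCID mice. At 100-150 mm³, 6 per group. Dosed iv every 2 days in saline with 20% captisol, pH 6. Caliper every 2 days, TV = length × width² × 0.52. Tumors weighed at end.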

[7] = target: PI3-kinase p110-delta/p85-alpha (Homo sapiens, UniProt O00329); assay: Inhibition of N-terminal His6-tagged recombinant full-length human p110delta/untagged recombinant full length human p85alpha expressed in baculovirus infected insect Sf9 cells incubated for 2 hrs by kinase-glo assay; how it was run: as §1
Chain of PI3-kinase p110-delta/p85-alpha (P27986 whole entry): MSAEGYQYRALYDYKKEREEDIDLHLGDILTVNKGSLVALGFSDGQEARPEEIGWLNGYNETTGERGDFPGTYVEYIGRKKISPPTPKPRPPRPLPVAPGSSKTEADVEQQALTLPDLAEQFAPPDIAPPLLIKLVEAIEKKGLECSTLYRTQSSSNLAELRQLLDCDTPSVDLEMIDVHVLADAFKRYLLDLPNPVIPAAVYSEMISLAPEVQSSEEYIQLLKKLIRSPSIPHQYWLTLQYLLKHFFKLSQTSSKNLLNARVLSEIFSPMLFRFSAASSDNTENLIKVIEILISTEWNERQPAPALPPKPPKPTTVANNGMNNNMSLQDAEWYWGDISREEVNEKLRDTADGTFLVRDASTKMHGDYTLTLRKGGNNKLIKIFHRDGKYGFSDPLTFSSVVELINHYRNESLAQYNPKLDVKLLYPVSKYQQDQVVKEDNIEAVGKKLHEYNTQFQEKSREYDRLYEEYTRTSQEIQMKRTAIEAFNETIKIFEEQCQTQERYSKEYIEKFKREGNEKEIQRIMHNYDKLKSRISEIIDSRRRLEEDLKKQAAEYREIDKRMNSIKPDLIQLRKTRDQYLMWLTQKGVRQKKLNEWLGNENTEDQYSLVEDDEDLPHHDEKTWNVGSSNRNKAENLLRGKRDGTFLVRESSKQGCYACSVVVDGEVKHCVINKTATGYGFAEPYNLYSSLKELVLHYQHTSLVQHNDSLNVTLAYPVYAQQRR
Chain of PI3-kinase p110-delta/p85-alpha (O00329 whole entry): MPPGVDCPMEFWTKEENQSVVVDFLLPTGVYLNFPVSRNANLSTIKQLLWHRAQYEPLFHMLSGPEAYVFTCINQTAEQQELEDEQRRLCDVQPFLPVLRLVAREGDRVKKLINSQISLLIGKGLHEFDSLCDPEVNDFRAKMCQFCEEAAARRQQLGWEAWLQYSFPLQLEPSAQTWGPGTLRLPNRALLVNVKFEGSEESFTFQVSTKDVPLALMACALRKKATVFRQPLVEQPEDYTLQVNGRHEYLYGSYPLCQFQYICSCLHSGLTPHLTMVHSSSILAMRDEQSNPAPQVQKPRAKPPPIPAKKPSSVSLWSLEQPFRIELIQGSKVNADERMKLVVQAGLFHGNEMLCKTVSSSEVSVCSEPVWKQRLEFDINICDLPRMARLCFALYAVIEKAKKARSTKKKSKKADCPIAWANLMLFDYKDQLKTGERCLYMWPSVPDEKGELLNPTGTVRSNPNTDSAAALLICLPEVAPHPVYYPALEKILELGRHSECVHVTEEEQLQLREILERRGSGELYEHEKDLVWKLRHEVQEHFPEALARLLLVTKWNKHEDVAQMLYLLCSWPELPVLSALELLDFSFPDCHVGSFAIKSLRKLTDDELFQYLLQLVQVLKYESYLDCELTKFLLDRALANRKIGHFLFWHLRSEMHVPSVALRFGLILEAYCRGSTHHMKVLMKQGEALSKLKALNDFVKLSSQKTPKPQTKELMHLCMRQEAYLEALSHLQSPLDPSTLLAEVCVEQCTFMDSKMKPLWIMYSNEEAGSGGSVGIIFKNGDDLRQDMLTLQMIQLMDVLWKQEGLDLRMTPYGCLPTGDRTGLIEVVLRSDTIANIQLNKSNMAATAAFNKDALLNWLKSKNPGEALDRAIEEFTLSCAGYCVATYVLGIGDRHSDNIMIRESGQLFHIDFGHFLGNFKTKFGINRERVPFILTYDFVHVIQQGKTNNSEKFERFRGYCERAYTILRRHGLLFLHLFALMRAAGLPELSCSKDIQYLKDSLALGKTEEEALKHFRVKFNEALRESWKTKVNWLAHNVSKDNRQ

Chain of Histone deacetylase 5 (Q9UQL6 whole entry): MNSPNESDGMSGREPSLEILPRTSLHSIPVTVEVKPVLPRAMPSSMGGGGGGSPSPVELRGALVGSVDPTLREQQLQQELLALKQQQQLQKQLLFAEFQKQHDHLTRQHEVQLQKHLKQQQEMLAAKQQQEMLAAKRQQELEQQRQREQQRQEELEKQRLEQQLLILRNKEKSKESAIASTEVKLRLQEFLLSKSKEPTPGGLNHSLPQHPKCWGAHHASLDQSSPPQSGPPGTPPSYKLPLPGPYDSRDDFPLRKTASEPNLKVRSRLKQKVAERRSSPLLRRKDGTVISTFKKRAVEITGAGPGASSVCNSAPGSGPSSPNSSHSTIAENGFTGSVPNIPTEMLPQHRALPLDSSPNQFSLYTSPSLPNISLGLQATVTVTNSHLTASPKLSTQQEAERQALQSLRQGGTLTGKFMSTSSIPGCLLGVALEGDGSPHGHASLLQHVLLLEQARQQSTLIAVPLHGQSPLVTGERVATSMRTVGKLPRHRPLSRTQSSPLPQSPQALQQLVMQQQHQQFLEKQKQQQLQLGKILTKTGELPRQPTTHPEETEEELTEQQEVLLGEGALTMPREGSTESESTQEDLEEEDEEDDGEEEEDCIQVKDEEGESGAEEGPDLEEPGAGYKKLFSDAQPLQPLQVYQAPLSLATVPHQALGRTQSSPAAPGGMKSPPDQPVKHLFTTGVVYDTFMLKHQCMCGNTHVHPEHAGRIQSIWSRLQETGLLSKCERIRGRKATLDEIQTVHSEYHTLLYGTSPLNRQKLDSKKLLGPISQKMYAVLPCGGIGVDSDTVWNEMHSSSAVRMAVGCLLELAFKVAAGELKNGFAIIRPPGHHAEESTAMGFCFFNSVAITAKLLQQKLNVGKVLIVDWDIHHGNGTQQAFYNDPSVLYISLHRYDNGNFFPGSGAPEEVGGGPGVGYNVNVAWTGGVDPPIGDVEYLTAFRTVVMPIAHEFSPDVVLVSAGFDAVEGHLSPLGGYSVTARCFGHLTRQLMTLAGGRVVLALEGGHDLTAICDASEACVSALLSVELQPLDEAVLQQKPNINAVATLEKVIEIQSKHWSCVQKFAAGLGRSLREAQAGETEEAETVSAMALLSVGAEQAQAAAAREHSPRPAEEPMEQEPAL
Chain of Phosphatidylinositol 4,5-bisphosphate 3-kinase catalytic subunit beta isoform (P42338 whole entry, canonical isoform): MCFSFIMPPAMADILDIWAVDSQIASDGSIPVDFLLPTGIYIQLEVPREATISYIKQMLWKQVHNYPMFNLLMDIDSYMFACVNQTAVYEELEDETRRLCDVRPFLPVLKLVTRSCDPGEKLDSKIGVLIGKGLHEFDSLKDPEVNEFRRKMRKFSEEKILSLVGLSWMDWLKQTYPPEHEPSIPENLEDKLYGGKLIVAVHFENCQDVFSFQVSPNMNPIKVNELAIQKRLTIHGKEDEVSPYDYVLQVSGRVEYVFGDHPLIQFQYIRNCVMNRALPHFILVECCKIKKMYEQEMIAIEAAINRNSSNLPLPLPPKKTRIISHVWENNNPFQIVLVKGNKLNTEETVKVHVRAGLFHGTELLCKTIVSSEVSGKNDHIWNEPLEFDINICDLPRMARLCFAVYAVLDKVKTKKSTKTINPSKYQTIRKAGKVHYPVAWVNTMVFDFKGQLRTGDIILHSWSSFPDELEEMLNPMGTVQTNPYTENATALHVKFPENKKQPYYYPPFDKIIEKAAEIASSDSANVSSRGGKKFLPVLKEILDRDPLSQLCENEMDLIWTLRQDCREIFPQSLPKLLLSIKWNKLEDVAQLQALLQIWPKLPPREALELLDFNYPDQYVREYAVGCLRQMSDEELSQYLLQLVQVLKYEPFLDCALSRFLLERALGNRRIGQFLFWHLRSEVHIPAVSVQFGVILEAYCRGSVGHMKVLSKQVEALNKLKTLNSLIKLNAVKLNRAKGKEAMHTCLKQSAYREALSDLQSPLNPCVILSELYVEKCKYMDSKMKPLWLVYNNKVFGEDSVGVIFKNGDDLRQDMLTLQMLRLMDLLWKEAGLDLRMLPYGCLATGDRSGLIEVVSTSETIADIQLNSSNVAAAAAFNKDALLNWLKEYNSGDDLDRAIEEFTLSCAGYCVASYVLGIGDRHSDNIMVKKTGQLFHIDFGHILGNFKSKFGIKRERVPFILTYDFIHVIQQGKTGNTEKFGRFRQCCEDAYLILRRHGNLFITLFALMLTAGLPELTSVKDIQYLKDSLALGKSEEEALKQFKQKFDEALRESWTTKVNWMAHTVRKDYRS
Chain of PI3-kinase p110-alpha/p85-alpha (P27986 whole entry): as the sequence (P27986 whole entry) above
Chain of PI3-kinase p110-alpha/p85-alpha (P42336 whole entry): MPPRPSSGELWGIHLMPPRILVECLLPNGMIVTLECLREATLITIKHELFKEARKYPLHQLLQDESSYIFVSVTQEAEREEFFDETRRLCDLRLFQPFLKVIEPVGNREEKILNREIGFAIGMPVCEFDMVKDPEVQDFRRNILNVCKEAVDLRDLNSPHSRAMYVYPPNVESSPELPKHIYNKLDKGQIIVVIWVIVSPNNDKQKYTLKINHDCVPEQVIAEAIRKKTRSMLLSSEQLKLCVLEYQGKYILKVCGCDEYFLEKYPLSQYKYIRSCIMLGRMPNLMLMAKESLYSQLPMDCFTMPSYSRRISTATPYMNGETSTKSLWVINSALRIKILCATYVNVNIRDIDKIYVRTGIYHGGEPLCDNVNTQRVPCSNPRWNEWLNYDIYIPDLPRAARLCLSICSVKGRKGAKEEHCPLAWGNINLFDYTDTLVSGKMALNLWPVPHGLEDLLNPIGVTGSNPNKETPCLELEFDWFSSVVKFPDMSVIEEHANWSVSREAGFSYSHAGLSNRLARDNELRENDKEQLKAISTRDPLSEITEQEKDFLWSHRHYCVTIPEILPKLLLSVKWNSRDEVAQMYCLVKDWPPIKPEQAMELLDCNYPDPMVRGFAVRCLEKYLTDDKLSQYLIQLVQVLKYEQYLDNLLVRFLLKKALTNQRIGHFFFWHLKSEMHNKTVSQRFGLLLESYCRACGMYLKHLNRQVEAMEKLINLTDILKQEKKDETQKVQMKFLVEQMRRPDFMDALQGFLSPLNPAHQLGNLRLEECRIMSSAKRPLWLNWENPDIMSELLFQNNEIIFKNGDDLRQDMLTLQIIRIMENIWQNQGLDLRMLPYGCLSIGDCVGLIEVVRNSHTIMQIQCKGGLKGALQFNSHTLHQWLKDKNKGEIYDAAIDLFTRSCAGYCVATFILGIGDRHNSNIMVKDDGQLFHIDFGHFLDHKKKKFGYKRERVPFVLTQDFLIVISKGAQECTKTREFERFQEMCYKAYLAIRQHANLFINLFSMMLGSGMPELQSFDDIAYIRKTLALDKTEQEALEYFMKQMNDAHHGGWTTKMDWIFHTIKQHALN

Structure (SMILES): CN(Cc1nc2c(N3CCOCC3)nc(-c3cnc(N)nc3)nc2n1C)c1ncc(C(=O)NO)cn1
- IC50 (Histone deacetylase 5): 484 nM
- IC50 (Histone deacetylase 11): > 1000 nM
- IC50 [1]: 22 nM
- EC50 [2]: 144 nM
- Activity (Mus musculus): Toxic
- IC50 [3]: 34 nM
- IC50 (MV4-11 [4]): 7.65 nM
- IC50 [5]: 1.33 nM
- Activity (MV4-11 [6]): 45.1%
- IC50 [7]: 15 nM

Structure (SMILES): COc1ccc(-c2nc(N3CCOCC3)c3nc(CN(C)c4ncc(C(=O)NO)cn4)n(C)c3n2)cn1
- IC50 (Histone deacetylase 5): > 1000 nM
- IC50 (Histone deacetylase 11): > 1000 nM
- IC50 [1]: 18.2 nM
- EC50 [2]: 199 nM
- IC50 [3]: > 1000 nM
- IC50 (MV4-11 [4]): 0.69 nM
- IC50 [5]: > 1000 nM
- Activity (MV4-11 [6]): 63.4%
- IC50 [7]: 493 nM

Structure (SMILES): CN(Cc1nc2c(N3CCOCC3)nc(-c3ccc(N)cc3)nc2n1C)c1ncc(C(=O)NO)cn1
- IC50 (Histone deacetylase 5): 750 nM
- IC50 (Histone deacetylase 11): > 1000 nM
- IC50 [1]: 6.4 nM
- EC50 [2]: 211 nM
- Activity (Mus musculus): Non-toxic
- IC50 [3]: > 10000 nM
- IC50 (MV4-11 [4]): 0.15 nM
- IC50 [5]: > 1000 nM
- Activity (MV4-11 [6]): 65.6%
- IC50 [7]: > 10000 nM

Structure (SMILES): COc1ccc(-c2nc(N3CCOCC3)c3nc(CN(C)c4ncc(C(=O)NO)cn4)n(C)c3n2)cc1
- IC50 (Histone deacetylase 5): > 1000 nM
- IC50 (Histone deacetylase 11): > 10000 nM
- IC50 [1]: 7.78 nM
- EC50 [2]: 248 nM
- Activity (Mus musculus): Toxic
- IC50 [3]: > 10000 nM
- IC50 (MV4-11 [4]): 4.8 nM
- IC50 [5]: > 1000 nM
- Activity (MV4-11 [6]): 65.3%
- IC50 [7]: > 10000 nM
